Results: ChEMBL document CHEMBL3421616, “Conformational Restriction Leading to a Selective CB2 Cannabinoid Receptor Agonist Orally Active Against Colitis” (ACS Med Chem Lett, 2015)
The source made the active and inactive calls. No cut-off for these calls is given here.

Key:
Cannabinoid receptor 2 [1] = target: T1, Cannabinoid receptor 2 (Homo sapiens, UniProt P34972); assay: Agonist activity at human CB2 receptor after 1 hr by [35S]-GTPgammaS binding assay; assay type: functional
Cannabinoid receptor 1 = Cannabinoid receptor 1 (Homo sapiens, UniProt P21554); assay: Displacement of [3H]-CP55940 from human CB1 receptor after 1 hr by scintillation counting analysis
Cannabinoid receptor 2 [2] = target: T1, Cannabinoid receptor 2; assay: Displacement of [3H]-CP55940 from human CB2 receptor after 1 hr by scintillation counting analysis
Mus musculus [3] = assay: Anticolitis activity in TNBS-induced C57Bl6 mouse acute colitis model assessed as downregulation of TNF-alpha mRNA expression in colon at 10 mg/kg, po qd administered over 7 days, starting 2 days prior to TNBS challenge measured 5 days post TNBS challenge by real-time PCR analysis; assay type: functional, organism-based; design: dose 10 mg/kg
Outline: (§1)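 Mice given test article orally in carboxymethyl cellulose once daily at 0.1, 1 or 10 mg/kg for 7 days, beginning 2 days before TNBS colitis induction; vehicle-only (CMC) controls. Survival followed throughout; body weight loss, semiquantitative macroscopic colon score, histological score and colonic TNFα and IL-1β mRNA assessed at euthanasia 5 days after TNBS. Mean ± SEM, 10 mice per group.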

Mus musculus [4] = assay: Anticolitis activity in TNBS-induced C57Bl6 mouse acute colitis model assessed as reduction of mortality rate at 0.1 to 10 mg/kg, po qd administered over 7 days, starting 2 days prior to TNBS challenge measured 5 days post TNBS challenge relative to vehicle-treated control; assay type: functional, organism-based; outline: as §1
Mus musculus [5] = assay: Anticolitis activity in TNBS-induced C57Bl6 mouse acute colitis model assessed as decrease in bowel thickness and areas of ulceration at 10 mg/kg, po qd administered over 7 days, starting 2 days prior to TNBS challenge measured 5 days post TNBS challenge (reference value: 4.9); assay type: functional
Outline: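 Mouse acute colitis induced by TNBS. Compound given orally in carboxymethyl cellulose (CMC) once daily at 0.1, 1 and 10 mg/kg for 7 days, starting 2 days before induction; controls received CMC alone. Mice euthanised 5 days after TNBS. Colon damage graded with a semiquantitative macroscopic score; mean ± SEM of 10 mice per group, compared with vehicle.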

hERG (KCNH2) = hERG (KCNH2) (Homo sapiens, UniProt Q12809); assay: Binding affinity to human ERG expressed in HEK293 cells assessed as inhibition of tail current at 1 uM after 5 to 10 mins by patch-clamp assay relative to control; assay type: cell-based; details: HEK293 cells expressing human ERG
Outline: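 hERG-expressing HEK 293 cells, conventional whole-cell patch clamp; compound at 1 μM applied cumulatively for 5–10 min at room temperature; tail current inhibition read.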

[6] = Permeability across apical to basolateral side in human Caco2 cells at 10 uM after 60 mins; assay type: ADME, cell-based; details: Caco-2, read-out: permeability
Mus musculus [7] = assay: Anticolitis activity in po dosed TNBS-induced C57Bl6 mouse acute colitis model assessed as reduction of body weight loss administered as qd over 7 days, starting 2 days prior to TNBS challenge measured 5 days post TNBS challenge; assay type: functional, organism-based; outline: as §1
[8] = Fraction unbound in human plasma after 18 hrs by equilibrium dialysis method; assay type: ADME, cell-free
Outline: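 Plasma protein binding by equilibrium dialysis, 18 h at 37 °C.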

Mus musculus [9] = assay: Anticolitis activity in po dosed TNBS-induced C57Bl6 mouse acute colitis model assessed as decrease in bowel thickness and areas of ulceration administered as qd over 7 days, starting 2 days prior to TNBS challenge measured 5 days post TNBS challenge; assay type: functional, organism-based; outline: as §1
Mus musculus [10] = assay: Anticolitis activity in TNBS-induced C57Bl6 mouse acute colitis model assessed as downregulation of IL-1beta mRNA expression in colon at 10 mg/kg, po qd administered over 7 days, starting 2 days prior to TNBS challenge measured 5 days post TNBS challenge by real-time PCR analysis; assay type: functional, organism-based; design: dose 10 mg/kg; outline: as §1
[11] = Metabolic stability in human liver microsomes assessed as compound remaining at 1 uM after 60 mins; assay type: ADME; details: read-out: Stability
Outline: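 Compound (1 μM) incubated with human liver microsomes (0.3 mg/mL) at 37 °C, sampled at 0 and 60 min; percent remaining reported.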

Mus musculus [12] = assay: Anticolitis activity in TNBS-induced C57Bl6 mouse acute colitis model assessed as decrease in degree of inflammation infiltrate, presence of erosion, ulceration, necrosis and depth, surface extension of lesions at 10 mg/kg, po qd administered over 7 days, starting 2 days prior to TNBS challenge measured 5 days post TNBS challenge by Giemsa staining relative to vehicle-treated control; assay type: functional; design: scale not given: the % may be the effect or the level left; outline: as §1
MDCK-II = assay: Inhibition of MDR1 in MDCK2 cells at 10 uM after 30 mins by calcein AM uptake assay relative to control; assay type: cell-based; details: Canis lupus familiaris
Outline: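 MDR1-MDCKII cells; P-gp function read as cellular calcein AM uptake after 30 min incubation at 37 °C.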

T1 sequence (P34972 whole entry): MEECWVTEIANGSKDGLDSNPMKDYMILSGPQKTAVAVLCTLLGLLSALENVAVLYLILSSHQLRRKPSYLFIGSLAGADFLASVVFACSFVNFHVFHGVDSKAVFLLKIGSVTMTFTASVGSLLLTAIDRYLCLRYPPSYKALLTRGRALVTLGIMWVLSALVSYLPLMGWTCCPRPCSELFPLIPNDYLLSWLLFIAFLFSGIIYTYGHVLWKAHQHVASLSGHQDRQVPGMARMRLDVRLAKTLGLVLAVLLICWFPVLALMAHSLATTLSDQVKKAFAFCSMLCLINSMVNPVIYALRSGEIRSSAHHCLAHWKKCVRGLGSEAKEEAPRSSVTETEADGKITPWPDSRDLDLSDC
Cannabinoid receptor 1, sequence (P21554 whole entry): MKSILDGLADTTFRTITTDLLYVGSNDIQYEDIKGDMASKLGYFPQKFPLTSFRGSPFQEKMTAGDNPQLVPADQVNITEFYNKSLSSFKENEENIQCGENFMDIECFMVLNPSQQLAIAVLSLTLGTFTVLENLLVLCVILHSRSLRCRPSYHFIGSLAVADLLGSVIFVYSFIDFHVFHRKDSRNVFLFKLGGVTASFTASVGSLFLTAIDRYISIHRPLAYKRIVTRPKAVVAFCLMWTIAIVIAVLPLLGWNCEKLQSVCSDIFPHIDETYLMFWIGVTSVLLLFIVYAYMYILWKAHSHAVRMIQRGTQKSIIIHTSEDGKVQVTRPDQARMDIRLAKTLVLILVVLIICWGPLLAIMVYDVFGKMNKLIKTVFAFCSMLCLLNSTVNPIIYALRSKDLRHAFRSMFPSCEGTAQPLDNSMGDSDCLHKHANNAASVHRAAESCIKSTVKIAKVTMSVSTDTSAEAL
hERG (KCNH2), sequence (Q12809 whole entry): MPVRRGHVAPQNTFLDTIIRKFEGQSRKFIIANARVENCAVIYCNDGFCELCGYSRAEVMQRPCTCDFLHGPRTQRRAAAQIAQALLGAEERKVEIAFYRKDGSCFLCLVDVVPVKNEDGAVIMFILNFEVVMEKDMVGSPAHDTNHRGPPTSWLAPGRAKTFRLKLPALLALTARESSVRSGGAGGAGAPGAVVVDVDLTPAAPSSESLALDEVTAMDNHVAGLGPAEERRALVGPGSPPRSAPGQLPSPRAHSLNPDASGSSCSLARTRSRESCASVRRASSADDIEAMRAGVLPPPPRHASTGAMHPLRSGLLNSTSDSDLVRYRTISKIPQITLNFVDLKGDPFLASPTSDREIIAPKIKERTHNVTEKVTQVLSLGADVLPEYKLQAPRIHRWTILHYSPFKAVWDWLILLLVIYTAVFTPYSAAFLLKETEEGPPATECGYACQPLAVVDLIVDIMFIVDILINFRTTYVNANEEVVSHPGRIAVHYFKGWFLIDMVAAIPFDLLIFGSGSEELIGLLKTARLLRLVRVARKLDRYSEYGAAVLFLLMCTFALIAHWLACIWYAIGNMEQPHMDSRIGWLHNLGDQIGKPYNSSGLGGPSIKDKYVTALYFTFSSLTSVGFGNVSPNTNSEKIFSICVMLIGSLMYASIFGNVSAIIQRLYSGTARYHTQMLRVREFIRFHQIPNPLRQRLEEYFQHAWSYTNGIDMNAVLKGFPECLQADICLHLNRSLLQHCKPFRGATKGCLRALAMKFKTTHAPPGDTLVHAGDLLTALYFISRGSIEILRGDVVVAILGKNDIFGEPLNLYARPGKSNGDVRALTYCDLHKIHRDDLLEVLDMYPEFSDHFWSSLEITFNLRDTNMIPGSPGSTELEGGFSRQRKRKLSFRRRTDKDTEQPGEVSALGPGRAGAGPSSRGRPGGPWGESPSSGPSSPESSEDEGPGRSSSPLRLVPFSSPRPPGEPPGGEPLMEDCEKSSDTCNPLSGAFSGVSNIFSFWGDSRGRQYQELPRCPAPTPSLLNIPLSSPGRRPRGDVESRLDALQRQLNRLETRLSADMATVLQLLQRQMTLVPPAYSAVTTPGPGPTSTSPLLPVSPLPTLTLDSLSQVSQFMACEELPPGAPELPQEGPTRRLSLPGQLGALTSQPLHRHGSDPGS

Row | Compound | Ki (Cannabinoid receptor 1) | Ki (Cannabinoid receptor 2 [2]) | other results
1 | CCCCCn1cc2c(=O)n(CCC3CCCCC3)nc-2c2ccccc21 |  |  | Emax (Cannabinoid receptor 2 [1]): 141%
2 | CCCCCn1c(-c2ccccc2)c2c(=O)n(-c3cccc(C(F)(F)F)c3)nc-2c2ccccc21 | > 3 µM | > 3 µM | 
3 | CCCCCn1cc2c(=O)n(-c3ccccc3)nc-2c2ccccc21 | > 3 µM | 1.36 µM | 
4 | CCCCCn1c(-c2ccccc2)c2c(=O)n(-c3ccc(OC)cc3)nc-2c2ccccc21 | > 3 µM | > 3 µM | 
5 | CCCCCn1cc2c(=O)n(-c3ccc(OC)cc3)nc-2c2ccccc21 | > 3 µM | > 3 µM | 
6 | CCCCCn1cc2c(=O)n(CC3CCCCC3)nc-2c2ccccc21 |  |  | Emax (Cannabinoid receptor 2 [1]): 149%
7 | CCCCCn1cc2c(=O)n(CCCc3ccccc3)nc-2c2ccccc21 | > 3 µM | > 3 µM | 
8 | CCCCCn1cc2c(=O)n(C3CCCCC3)nc-2c2ccccc21 |  |  | Emax (Cannabinoid receptor 2 [1]): 160%
9 | CCCCCn1c(-c2ccccc2)c2c(=O)[nH]nc-2c2ccccc21 | > 3 µM | > 3 µM | 
10 | CCCCCn1cc(C(=O)NC23CC4CC(CC(C4)C2)C3)c(=O)c(-c2ccncc2)c1C | > 1 µM |  | 
11 | CCCCCn1c(-c2ccccc2)c2c(=O)n(-c3ccccc3)nc-2c2ccccc21 | > 3 µM | > 3 µM | 
12 | CCCCCn1c(-c2ccccc2)c2c(=O)n(CCCc3ccccc3)nc-2c2ccccc21 | > 3 µM | > 3 µM | 
13 | CCCCCn1cc2c(=O)n(CC34CC5CC(CC(C5)C3)C4)nc-2c2ccccc21 | > 3 µM |  | Activity (Mus musculus [3]): inactive; Activity (Mus musculus [4]): Active; fold change (FC) (Mus musculus [5]): 1.7; Emax (Cannabinoid receptor 2 [1]): 163%; inhibition at 1 µM (hERG (KCNH2)): 35.5%; Papp A→B at 1 h, 10 µM [6]: 0.8 ×10⁻⁶ cm/s; Activity (Mus musculus [7]): Dose-dependent effect; fraction unbound at 18 h [8]: < 1; Activity (Mus musculus [9]): Dose-dependent effect; Activity (Mus musculus [10]): Active; remaining at 1 h, 1 µM [11]: 64%; Activity (Mus musculus [12]): 65%; inhibition (MDCK-II): 30.6%
14 | CCCCCn1cc(C(=O)NCC23CC4CC(CC(C4)C2)C3)c(=O)c2ccccc21 | > 3 µM | 0.0216 µM | 
15 | CCCCCn1cc2c(=O)n(-c3cccc(C(F)(F)F)c3)nc-2c2ccccc21 | > 3 µM | 0.0292 µM | 
16 | CCCCCn1cc2c(=O)n(CCC34CC5CC(CC(C5)C3)C4)nc-2c2ccccc21 | > 3 µM |  | 
17 | CCCCCn1c(-c2ccccc2)c2c(=O)n(Cc3ccccc3)nc-2c2ccccc21 | > 3 µM | > 3 µM | 
